≈ marks a conversion by molar mass, not a printed value. Calls of active or inactive are those of the source. The calls are words filed in the database; no cut-off is given here.
How the values were obtained:
[1] = target: T1, von Hippel-Lindau disease tumor suppressor/Interleukin-1 receptor-associated kinase 4 (Homo sapiens, UniProt Q9NWZ3+P40337); experiment: Protac activity at VHL/IRAK4 in human PBMC assessed as induction of degradation of IRAK4 at 3 uM incubated for 24 hrs by Western blot analysis relative to control; assay type: protein assay
Summary of the method: (§1)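 PBMCs exposed to rising compound concentrations for 24 h. IRAK4 protein read by Western blot against DMSO-treated cells. Dmax is the maximum degradation observed.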
Target sequence in this assay (P40337 whole entry, looked up, one chain of several): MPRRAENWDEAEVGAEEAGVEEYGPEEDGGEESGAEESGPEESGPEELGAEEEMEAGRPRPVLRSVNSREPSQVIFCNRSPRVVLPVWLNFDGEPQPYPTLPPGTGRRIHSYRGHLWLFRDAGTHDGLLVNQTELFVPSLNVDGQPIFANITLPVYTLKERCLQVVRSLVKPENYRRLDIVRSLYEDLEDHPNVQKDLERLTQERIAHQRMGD

[2] = target: T2, Interleukin-1 receptor-associated kinase 4 (Homo sapiens, UniProt Q9NWZ3); experiment: Binding affinity to human IRK4 using myelin basic protein as substrate by [gamma-33P]-ATP assay
T2 sequence (Q9NWZ3 whole entry): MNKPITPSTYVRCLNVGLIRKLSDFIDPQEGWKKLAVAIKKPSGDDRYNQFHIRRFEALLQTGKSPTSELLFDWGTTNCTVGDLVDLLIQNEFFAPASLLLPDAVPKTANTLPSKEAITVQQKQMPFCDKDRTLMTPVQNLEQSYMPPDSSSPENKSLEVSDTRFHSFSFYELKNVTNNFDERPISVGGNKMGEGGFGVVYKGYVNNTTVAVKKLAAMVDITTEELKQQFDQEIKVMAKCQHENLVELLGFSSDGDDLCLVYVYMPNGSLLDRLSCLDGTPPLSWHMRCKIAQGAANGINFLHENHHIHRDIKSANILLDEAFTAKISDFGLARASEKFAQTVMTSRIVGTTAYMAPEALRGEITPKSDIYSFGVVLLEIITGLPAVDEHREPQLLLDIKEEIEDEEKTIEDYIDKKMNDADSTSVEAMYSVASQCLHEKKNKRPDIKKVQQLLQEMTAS

[3] = target: Interleukin-1 receptor-associated kinase 1 (Homo sapiens, UniProt P51617); experiment: Binding affinity to human IRK1 using myelin basic protein as substrate by [gamma-33P]-ATP assay
[4] = Chromatographic hydrophobicity index, log D of compound at pH 7.4; assay type: physicochemical; conditions: buffer
[5] = target: T1, von Hippel-Lindau disease tumor suppressor/Interleukin-1 receptor-associated kinase 4; experiment: Protac activity at VHL/IRAK4 in human PBMC assessed as remaining IRAK4 level at 100 nM incubated for 24 hrs by Western blot analysis relative to control; assay type: protein assay; summary of the method: as §1
Target sequence in this assay (P40337 whole entry, looked up, one chain of several): as the sequence (P40337 whole entry, looked up, one chain of several) above

[6] = target: T1, von Hippel-Lindau disease tumor suppressor/Interleukin-1 receptor-associated kinase 4; experiment: Protac activity at VHL/IRAK4 in human PBMC assessed as remaining IRAK4 level at 300 nM incubated for 24 hrs by Western blot analysis relative to control; assay type: protein assay; summary of the method: as §1
Target sequence in this assay (P40337 whole entry, looked up, one chain of several): as the sequence (P40337 whole entry, looked up, one chain of several) above

[7] = target: T1, von Hippel-Lindau disease tumor suppressor/Interleukin-1 receptor-associated kinase 4; experiment: Protac activity at VHL/IRAK4 in human PBMC assessed as remaining IRAK4 level at 1 uM incubated for 24 hrs by Western blot analysis relative to control; assay type: protein assay; summary of the method: as §1
Target sequence in this assay (P40337 whole entry, looked up, one chain of several): as the sequence (P40337 whole entry, looked up, one chain of several) above

[8] = target: T1, von Hippel-Lindau disease tumor suppressor/Interleukin-1 receptor-associated kinase 4; experiment: Protac activity at VHL/IRAK4 in human PBMC assessed as remaining IRAK4 level at 10 uM incubated for 24 hrs by Western blot analysis relative to control; assay type: protein assay; summary of the method: as §1
Target sequence in this assay (P40337 whole entry, looked up, one chain of several): as the sequence (P40337 whole entry, looked up, one chain of several) above

[9] = target: T1, von Hippel-Lindau disease tumor suppressor/Interleukin-1 receptor-associated kinase 4; experiment: Protac activity at VHL/IRAK4 in human dermal fibroblast assessed as reduction in IL-1beta stimulated IL-6 level at 300 nM incubated for 18 hrs followed by IL-1beta stimulation further incubated for 8 hrs by MSD assay; assay type: protein assay
Summary of the method: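 Human dermal fibroblasts pretreated 18 h with 300 nM compound, then stimulated 8 h with IL-1β (10 ng/mL). Secreted IL-6 measured. n = 4, mean ± SE.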
Target sequence in this assay (P40337 whole entry, looked up, one chain of several): as the sequence (P40337 whole entry, looked up, one chain of several) above

[10] = target: E3 ubiquitin-protein ligase XIAP/Interleukin-1 receptor-associated kinase 4 (Homo sapiens) (UniProt Q9NWZ3+P98170); experiment: Protac activity at IAP/IRAK4 in human PBMC assessed as induction of degradation of IRAK4 incubated for 24 hrs by Western blot analysis relative to control; assay type: protein assay; summary of the method: as §1
[11] = target: T1, von Hippel-Lindau disease tumor suppressor/Interleukin-1 receptor-associated kinase 4; experiment: Protac activity at VHL/IRAK4 in human PBMCs assessed as induction of degradation of IRAK4 at 0.1 to 10 uM incubated for 24 hrs by Western blot analysis
[12] = target: Protein cereblon/Interleukin-1 receptor-associated kinase 4 (Homo sapiens) (UniProt Q9NWZ3+Q96SW2); experiment: Protac activity at CRBN/IRAK4 in human PBMC assessed as induction of degradation of IRAK4 incubated for 24 hrs by Western blot analysis relative to control; assay type: protein assay; summary of the method: as §1
[13] = target: T1, von Hippel-Lindau disease tumor suppressor/Interleukin-1 receptor-associated kinase 4; experiment: Protac activity at VHL/IRAK4 in human PBMC assessed as induction of degradation of IRAK4 incubated for 24 hrs by Western blot analysis; assay type: protein assay; summary of the method: as §1
Target sequence in this assay (P40337 whole entry, one chain of several): as the sequence (P40337 whole entry, looked up, one chain of several) above

[14] = Solubility of compound; assay type: physicochemical
[15] = target: T1, von Hippel-Lindau disease tumor suppressor/Interleukin-1 receptor-associated kinase 4; experiment: Protac activity at VHL/IRAK4 in human epoxomicin PBMC assessed as increase in p21 accumulation at 0.01 to 10 uM incubated for 22 hrs by Western blot analysis; assay type: protein assay
Summary of the method: (§2)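 PBMCs pretreated 2 h with 10 μM epoxomicin, then given compound for a further 22 h. IRAK4 and p21 (proteasome-inhibition marker) read by Western blot against DMSO-treated cells.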

[16] = target: T3, von Hippel-Lindau disease tumor suppressor/Interleukin-1 receptor-associated kinase 4 (Homo sapiens, UniProt P40337+Q9NWZ3); experiment: Protac activity at VHL/IRAK4 in human PBMC assessed as reduction in R848-stimulated IL-1beta level preincubated for 18 hrs followed by R848-stimulation and measured after 8 hrs by MSD assay; assay type: protein assay
Summary of the method: (§3)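 PBMCs pretreated 18 h with compound, then stimulated 8 h with R848 (2.5 μg/mL). Secreted cytokines measured by MSD electrochemiluminescence.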

[17] = target: T3, von Hippel-Lindau disease tumor suppressor/Interleukin-1 receptor-associated kinase 4; experiment: Protac activity at VHL/IRAK4 in human PBMC assessed as reduction in R848-stimulated IFNgamma preincubated for 18 hrs followed by R848 stimulation and measured after 8 hrs by MSD assay; assay type: protein assay; summary of the method: as §3
[18] = target: T3, von Hippel-Lindau disease tumor suppressor/Interleukin-1 receptor-associated kinase 4; experiment: Protac activity at VHL/IRAK4 in human PBMC assessed as reduction in R848-stimulated IL-6 level preincubated for 18 hrs followed by R848 stimulation and measured after 8 hrs by MSD assay; assay type: protein assay; summary of the method: as §3
[19] = target: T3, von Hippel-Lindau disease tumor suppressor/Interleukin-1 receptor-associated kinase 4; experiment: Protac activity at VHL/IRAK4 in human PBMC assessed as reduction in R848-stimulated IL-8 level preincubated for 18 hrs followed by R848 stimulation and measured after 8 hrs by MSD assay; assay type: protein assay; summary of the method: as §3
[20] = target: T3, von Hippel-Lindau disease tumor suppressor/Interleukin-1 receptor-associated kinase 4; experiment: Protac activity at VHL/IRAK4 in human PBMC assessed as reduction in R848-stimulated IL-10 level preincubated for 18 hrs followed by R848 stimulation and measured after 8 hrs by MSD assay; assay type: protein assay; summary of the method: as §3
[21] = target: T3, von Hippel-Lindau disease tumor suppressor/Interleukin-1 receptor-associated kinase 4; experiment: Protac activity at VHL/IRAK4 in human PBMC assessed as reduction in R848-stimulated TNFalpha level preincubated for 18 hrs followed by R848 stimulation and measured after 8 hrs by MSD assay; assay type: protein assay; summary of the method: as §3
[22] = target: T1, von Hippel-Lindau disease tumor suppressor/Interleukin-1 receptor-associated kinase 4; experiment: Protac activity at VHL/IRAK4 in human dermal fibroblast assessed as induction of degradation of IRAK4 incubated for 24 hrs by Western blot analysis; assay type: protein assay
Summary of the method: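 Human dermal fibroblasts treated with compound for 24 h. IRAK4 protein measured by Western blot and DC50 derived.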
Target sequence in this assay (P40337 whole entry, one chain of several): as the sequence (P40337 whole entry, looked up, one chain of several) above

[23] = target: T1, von Hippel-Lindau disease tumor suppressor/Interleukin-1 receptor-associated kinase 4; experiment: Protac activity at VHL/IRAK4 in human epoxomicin pretreated PBMC assessed as induction of degradation of IRAK4 at 0.01 to 10 uM incubated for 22 hrs by Western blot analysis; assay type: protein assay; summary of the method: as §2
[24] = target: T1, von Hippel-Lindau disease tumor suppressor/Interleukin-1 receptor-associated kinase 4; experiment: Protac activity at VHL/IRAK4 in human PBMC assessed as induction of degradation of IRAK4 incubated for 24 hrs by Western blot analysis relative to control; assay type: protein assay; summary of the method: as §1

T3 sequence (P40337 whole entry, one chain of several): as the sequence (P40337 whole entry, looked up, one chain of several) above
Chain of Interleukin-1 receptor-associated kinase 1 (P51617 whole entry): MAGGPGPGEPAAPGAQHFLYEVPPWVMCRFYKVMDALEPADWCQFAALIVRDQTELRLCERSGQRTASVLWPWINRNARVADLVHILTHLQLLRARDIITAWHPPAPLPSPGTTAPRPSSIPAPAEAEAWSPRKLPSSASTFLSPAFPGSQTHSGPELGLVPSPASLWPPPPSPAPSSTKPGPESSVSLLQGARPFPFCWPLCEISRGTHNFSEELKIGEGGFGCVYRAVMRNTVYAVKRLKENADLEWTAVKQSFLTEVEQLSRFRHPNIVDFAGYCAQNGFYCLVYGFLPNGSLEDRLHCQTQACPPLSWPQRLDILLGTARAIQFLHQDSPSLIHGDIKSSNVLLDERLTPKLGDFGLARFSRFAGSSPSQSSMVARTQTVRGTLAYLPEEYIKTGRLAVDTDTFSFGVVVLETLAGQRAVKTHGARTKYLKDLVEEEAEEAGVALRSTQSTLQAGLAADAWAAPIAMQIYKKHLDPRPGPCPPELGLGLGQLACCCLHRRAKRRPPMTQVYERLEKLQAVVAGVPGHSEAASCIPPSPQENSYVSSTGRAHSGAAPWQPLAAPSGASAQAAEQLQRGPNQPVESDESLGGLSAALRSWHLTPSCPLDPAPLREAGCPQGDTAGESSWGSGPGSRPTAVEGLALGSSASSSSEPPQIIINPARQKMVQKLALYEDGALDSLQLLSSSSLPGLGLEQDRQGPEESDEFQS
Chain of E3 ubiquitin-protein ligase XIAP/Interleukin-1 receptor-associated kinase 4 (Homo sapiens) (P98170 whole entry, looked up, one chain of several): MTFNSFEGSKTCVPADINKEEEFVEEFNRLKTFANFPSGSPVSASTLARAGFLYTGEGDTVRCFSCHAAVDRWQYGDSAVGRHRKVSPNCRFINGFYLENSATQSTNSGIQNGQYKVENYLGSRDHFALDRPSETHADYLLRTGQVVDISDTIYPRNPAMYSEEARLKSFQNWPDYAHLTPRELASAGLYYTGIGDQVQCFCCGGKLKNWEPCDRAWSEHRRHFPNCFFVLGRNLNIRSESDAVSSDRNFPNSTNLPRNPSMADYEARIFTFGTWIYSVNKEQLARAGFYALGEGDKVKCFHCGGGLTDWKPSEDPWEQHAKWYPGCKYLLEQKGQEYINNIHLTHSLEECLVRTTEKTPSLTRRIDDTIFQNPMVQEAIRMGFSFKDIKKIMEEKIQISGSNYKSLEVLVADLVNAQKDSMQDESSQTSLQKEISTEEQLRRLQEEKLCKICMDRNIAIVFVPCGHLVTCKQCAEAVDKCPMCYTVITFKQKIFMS
Chain of Protein cereblon/Interleukin-1 receptor-associated kinase 4 (Homo sapiens) (Q96SW2 whole entry, looked up, one chain of several): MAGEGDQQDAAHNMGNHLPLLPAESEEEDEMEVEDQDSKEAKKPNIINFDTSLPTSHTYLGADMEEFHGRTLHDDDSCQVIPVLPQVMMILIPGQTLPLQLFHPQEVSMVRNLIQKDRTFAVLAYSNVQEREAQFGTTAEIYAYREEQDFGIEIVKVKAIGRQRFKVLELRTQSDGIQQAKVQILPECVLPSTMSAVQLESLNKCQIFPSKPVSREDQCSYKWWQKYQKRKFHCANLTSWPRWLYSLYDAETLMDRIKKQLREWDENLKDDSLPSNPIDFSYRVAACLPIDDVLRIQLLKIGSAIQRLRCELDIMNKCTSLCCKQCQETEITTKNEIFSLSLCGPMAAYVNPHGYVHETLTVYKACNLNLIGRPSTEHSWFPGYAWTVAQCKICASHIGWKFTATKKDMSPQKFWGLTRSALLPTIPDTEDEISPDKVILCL

Row | Compound | IC50 [2] [nM] | IC50 [3] [nM] | Chromatographic log D at pH 7.4 (ChromLogD) [4] | Activity [11] | also measured
1 | CC[C@@H]1[C@H](F)C(=O)N[C@@H]1COc1nccc2cc(C(N)=O)c(OC)cc12 |  |  |  |  | Activity [9]: inactive
2 | CN[C@@H](C)C(=O)N[C@H](C(=O)N1C[C@@H](NC(=O)CCCCCCCCCCC#Cc2cnc(OC[C@@H]3CCC(=O)N3)c3cc(OC)c(C(N)=O)cc23)C[C@H]1C(=O)N[C@@H]1CCCc2ccccc21)C1CCCCC1 | 21 | 6940 | 6.56 | inactive | Emax [10]: 0%
3 | COc1cc2c(OC[C@@H]3CCC(=O)N3)ncc(C#CCCC(=O)N[C@H](C(=O)N3C[C@H](O)C[C@H]3C(=O)NCc3ccc(-c4scnc4C)cc3)C(C)(C)C)c2cc1C(N)=O |  |  |  | inactive | 
4 | CN[C@@H](C)C(=O)N[C@H](C(=O)N1C[C@@H](NC(=O)CCOCCOCCOCC#Cc2cnc(OC[C@@H]3CCC(=O)N3)c3cc(OC)c(C(N)=O)cc23)C[C@H]1C(=O)N[C@@H]1CCCc2ccccc21)C1CCCCC1 | 0.022 | > 10000 | 3.79 | inactive | Emax [10]: 0%
5 | COc1cc2c(OC[C@@H]3CCC(=O)N3)ncc(C#CCCCC(=O)N[C@H](C(=O)N3C[C@H](O)C[C@H]3C(=O)NCc3ccc(-c4scnc4C)cc3)C(C)(C)C)c2cc1C(N)=O |  |  |  | inactive | 
6 | COc1cc2c(OC[C@@H]3CCC(=O)N3)ncc(C#CCCCCCCCCCCOc3cccc4c3C(=O)N(C3CCC(=O)NC3=O)C4=O)c2cc1C(N)=O (some centres not stated) | 2.5 | > 10000 | 6.01 | inactive | Emax [12]: 0%
7 | COc1cc2c(OC[C@@H]3CCC(=O)N3)ncc(C#CCOCCOCCOCCC(=O)N[C@H](C(=O)N3C[C@H](O)C[C@H]3C(=O)NCc3ccc(-c4scnc4C)cc3)C(C)(C)C)c2cc1C(N)=O | 0.29 | > 10000 | 3.18 | inactive | Emax [24]: 0%

Further lines, with some results ahead:

Row | IC50 [2] [nM] | IC50 [3] [nM] | Chromatographic log D at pH 7.4 (ChromLogD) [4] | Activity [11] | Compound | also measured
8 | 0.099 | > 10000 | 5.82 |  | COc1cc2c(OC[C@@H]3CCC(=O)N3)ncc(C#CCCCCCCCCCCC(=O)N[C@H](C(=O)N3C[C@H](O)C[C@H]3C(=O)NCc3ccc(-c4scnc4C)cc3)C(C)(C)C)c2cc1C(N)=O | Emax [1]: 50%; Activity [5]: 101%; Activity [6]: 80%; Activity [7]: 81%; Activity [8]: 65%
9 |  |  |  | inactive | COc1cc2c(OC[C@@H]3CCC(=O)N3)ncc(C#CCOCCOCCOCCOc3cccc4c3C(=O)N(C3CCC(=O)NC3=O)C4=O)c2cc1C(N)=O (some centres not stated) | Emax [12]: 0%
10 |  |  | 4.97 |  | CC[C@@H]1[C@H](F)C(=O)N[C@@H]1COc1ncc(C#CCN2CCC3(CC2)CCN(c2ncc(C(=O)N[C@H](C(=O)N4C[C@H](O)C[C@H]4C(=O)NCc4ccc(-c5scnc5C)cc4)C(C)(C)C)cn2)CC3)c2cc(C(N)=O)c(OC)cc12 | DC50 [13]: 151 nM; solubility [14]: 5 µM (≈ 5.43 µg/mL); Activity [15]: Active; IC50 [16]: 39.8 nM; IC50 [17]: 31.6 nM; IC50 [18]: 63.1 nM; IC50 [19]: 79.4 nM; IC50 [20]: 316 nM; IC50 [21]: 50.1 nM; DC50 [22]: 36 nM; Activity [9]: inactive; Activity [23]: inactive
11 |  |  | 6.44 |  | CC[C@@H]1[C@H](F)C(=O)N[C@@H]1COc1ncc(C#CCCCCCCCCCCC(=O)N[C@H](C(=O)N2CC(O)CC2C(=O)NCc2ccc(-c3scnc3C)cc2)C(C)(C)C)c2cc(C(N)=O)c(OC)cc12 (single isomer, unassigned) | DC50 [13]: 259 nM; solubility [14]: < 1 µM
12 | 2.1 | > 10000 | 2.1 |  | COc1cc2c(OC[C@@H]3CCC(=O)N3)ncc(Br)c2cc1C(N)=O | 

Source: ChEMBL document CHEMBL4359855, “Targeting IRAK4 for Degradation with PROTACs” (ACS Med Chem Lett, 2019)
